Legend:
Assay type in all cases: functional
MDA-MB-468 [1] = experiment: Growth inhibition of human MDA-MB-468 cells at 10 uM after 96 hrs by MTT assay; parameters: scale not given: the % may be the effect or the level left
NCI/ADR-RES = experiment: Growth inhibition of human NCI/ADR-RES cells at 1 nM after 96 hrs by MTT assay; parameters: scale not given: the % may be the effect or the level left
OVCAR-4 = experiment: Growth inhibition of human OVCAR4 cells after 96 hrs by MTT assay; conditions: OVCAR-4, 96 h
How it was run: (§1)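 Tested in the NCI 60-cell-line panel in five-dose format; GI50 and LC50 values reported for each cell line.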

A549 = experiment: Growth inhibition of human A549 cells after 96 hrs by MTT assay; conditions: A549, 96 h
K562 [2] = experiment: Growth inhibition of human K562 cells at 1 nM after 96 hrs by MTT assay; parameters: scale not given: the % may be the effect or the level left
HOP-62 [3] = experiment: Growth inhibition of human HOP62 cells at 1 uM after 96 hrs by MTT assay; parameters: scale not given: the % may be the effect or the level left
HL-60(TB) [4] = experiment: Growth inhibition of human HL-60(TB) cells at 100 nM after 96 hrs by MTT assay; parameters: scale not given: the % may be the effect or the level left
M14 = experiment: Growth inhibition of human M14 cells at 1 uM after 96 hrs by MTT assay; parameters: scale not given: the % may be the effect or the level left
PC-3 = experiment: Growth inhibition of human PC3 cells at 1 uM after 96 hrs by MTT assay; parameters: scale not given: the % may be the effect or the level left
KM12 = experiment: Growth inhibition of human KM12 cells at 10 uM after 96 hrs by MTT assay; parameters: scale not given: the % may be the effect or the level left
UACC-257 = experiment: Growth inhibition of human UACC257 cells at 100 nM after 96 hrs by MTT assay; parameters: scale not given: the % may be the effect or the level left
HOP-62 [5] = experiment: Growth inhibition of human HOP62 cells at 100 nM after 96 hrs by MTT assay; parameters: scale not given: the % may be the effect or the level left
NCI-H522 = experiment: Growth inhibition of human NCI-H522 cells after 96 hrs by MTT assay; conditions: NCI-H522, 96 h
How it was run: (§2)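 Run in the NCI 60 human tumour cell line panel as a five-dose assay. GI50 and LC50 were reported for each cell line.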

NCI-H226 = experiment: Growth inhibition of human NCI-H226 cells at 100 nM after 96 hrs by MTT assay; parameters: scale not given: the % may be the effect or the level left
MDA-MB-231 = experiment: Growth inhibition of human MDA-MB-231 cells at 1 uM after 96 hrs by MTT assay; parameters: scale not given: the % may be the effect or the level left
BT-549 [6] = experiment: Growth inhibition of human BT549 cells at 1 nM after 96 hrs by MTT assay; parameters: scale not given: the % may be the effect or the level left
MDA-MB-435 = experiment: Growth inhibition of human MDA-MB-435 cells at 100 nM after 96 hrs by MTT assay; parameters: scale not given: the % may be the effect or the level left
MDA-MB-468 [7] = experiment: Growth inhibition of human MDA-MB-468 cells at 100 nM after 96 hrs by MTT assay; parameters: scale not given: the % may be the effect or the level left
TK-10 = experiment: Growth inhibition of human TK10 cells at 1 nM after 96 hrs by MTT assay; parameters: scale not given: the % may be the effect or the level left
EKVX = experiment: Growth inhibition of human EKVX cells at 100 nM after 96 hrs by MTT assay; parameters: scale not given: the % may be the effect or the level left
IGROV-1 [8] = experiment: Growth inhibition of human IGROV1 cells after 96 hrs by MTT assay; conditions: IGROV-1, 96 h; how it was run: as §2
HOP-62 [9] = experiment: Growth inhibition of human HOP62 cells at 10 nM after 96 hrs by MTT assay; parameters: scale not given: the % may be the effect or the level left
NCI-H322M = experiment: Growth inhibition of human NCI-H322M cells after 96 hrs by MTT assay; how it was run: as §2
SF-295 = experiment: Growth inhibition of human SF295 cells at 1 uM after 96 hrs by MTT assay; parameters: scale not given: the % may be the effect or the level left
SR = experiment: Growth inhibition of human SR cells at 10 nM after 96 hrs by MTT assay; parameters: scale not given: the % may be the effect or the level left
IGROV-1 [10] = experiment: Growth inhibition of human IGROV1 cells at 100 nM after 96 hrs by MTT assay; parameters: scale not given: the % may be the effect or the level left
HOP-92 [11] = experiment: Growth inhibition of human HOP92 cells at 1 nM after 96 hrs by MTT assay; parameters: scale not given: the % may be the effect or the level left
SF-268 = experiment: Growth inhibition of human SF268 cells at 1 nM after 96 hrs by MTT assay; parameters: scale not given: the % may be the effect or the level left
HOP-92 [12] = experiment: Growth inhibition of human HOP92 cells at 10 nM after 96 hrs by MTT assay; parameters: scale not given: the % may be the effect or the level left
K562 [13] = experiment: Growth inhibition of human K562 cells at 1 uM after 96 hrs by MTT assay; parameters: scale not given: the % may be the effect or the level left
[14] = Growth inhibition of human RPMI8266 cells at 1 nM after 96 hrs by MTT assay; parameters: scale not given: the % may be the effect or the level left
SNB-19 = experiment: Growth inhibition of human SNB19 cells at 1 uM after 96 hrs by MTT assay; parameters: scale not given: the % may be the effect or the level left
IGROV-1 [15] = experiment: Growth inhibition of human IGROV1 cells at 1 uM after 96 hrs by MTT assay; parameters: scale not given: the % may be the effect or the level left
UO-31 [16] = experiment: Growth inhibition of human UO31 cells after 96 hrs by MTT assay; conditions: UO-31, 96 h; how it was run: as §1
UO-31 [17] = experiment: Growth inhibition of human UO31 cells at 100 nM after 96 hrs by MTT assay; parameters: scale not given: the % may be the effect or the level left
HL-60(TB) [18] = experiment: Growth inhibition of human HL-60(TB) cells after 96 hrs by MTT assay; conditions: HL-60, 96 h
U-251 = experiment: Growth inhibition of human U251 cells at 1 nM after 96 hrs by MTT assay; parameters: scale not given: the % may be the effect or the level left
HCC 2998 = experiment: Growth inhibition of human HCC2998 cells at 10 uM after 96 hrs by MTT assay; parameters: scale not given: the % may be the effect or the level left
K562 [19] = experiment: Growth inhibition of human K562 cells at 10 uM after 96 hrs by MTT assay; parameters: scale not given: the % may be the effect or the level left
BT-549 [20] = experiment: Growth inhibition of human BT549 cells at 10 nM after 96 hrs by MTT assay; parameters: scale not given: the % may be the effect or the level left
ACHN = experiment: Growth inhibition of human ACHN cells at 1 uM after 96 hrs by MTT assay; parameters: scale not given: the % may be the effect or the level left
[21] = read-out: LC50 (the source's name)
[22] = read-out: Log10GI50 (converted)
[23] = read-out: Log10LC50 (converted)

`C=C(C)[C@H]1CC=C(C)C2=CO[C@@H](c3ccccc3F)[C@@H]21` showed an Activity (MDA-MB-468 [1]) of 102.71%, an Activity (NCI/ADR-RES) of 105% and a GI50 (OVCAR-4; read-out: GI50) of 4.1 µM. It also gave a CC50 (OVCAR-4; [21]) of 86.6 µM, a GI50 (OVCAR-4; [22]) of 4.07 µM and a CC50 (OVCAR-4; [23]) of 87.1 µM. The TGI (OVCAR-4; read-out: Log10TGI (converted)) was 24 µM, the TGI (OVCAR-4; read-out: TGI) was 23.7 µM and the GI50 (A549; read-out: GI50) was 6.17 µM. For the same compound, the CC50 (A549; [21]) was > 100 µM, the GI50 (A549; [22]) was 6.17 µM and the CC50 (A549; [23]) was > 100 µM. It also gave a TGI (A549; read-out: Log10TGI (converted)) of 30.2 µM, a TGI (A549; read-out: TGI) of 30.1 µM and an Activity (K562 [2]) of 101%. It also gave an Activity (HOP-62 [3]) of 51%, an Activity (HL-60(TB) [4]) of 92% and an Activity (M14) of 43%. For the same compound, the Activity (PC-3) was 20%, the Activity (KM12) was 85.93% and the Activity (UACC-257) was 81%. It also gave an Activity (HOP-62 [5]) of 98%, a GI50 (NCI-H522; read-out: GI50) of 3.13 µM and a CC50 (NCI-H522; [21]) of 45.5 µM. The GI50 (NCI-H522; [22]) was 3.16 µM, the CC50 (NCI-H522; [23]) was 45.7 µM and the TGI (NCI-H522; read-out: Log10TGI (converted)) was 17.4 µM. The TGI (NCI-H522; read-out: TGI) was 17.4 µM, the Activity (NCI-H226) was 75% and the Activity (MDA-MB-231) was 43%. It also gave an Activity (BT-549 [6]) of 97%, an Activity (MDA-MB-435) of 84% and an Activity (MDA-MB-468 [7]) of 57%. It also gave an Activity (TK-10) of 84%, an Activity (EKVX) of 80% and a GI50 (IGROV-1 [8]; read-out: GI50) of 11.3 µM. For the same compound, the CC50 (IGROV-1 [8]; [21]) was > 100 µM, the GI50 (IGROV-1 [8]; [22]) was 11.2 µM and the CC50 (IGROV-1 [8]; [23]) was > 100 µM. The TGI (IGROV-1 [8]; read-out: Log10TGI (converted)) was 34.7 µM, the TGI (IGROV-1 [8]; read-out: TGI) was 34.6 µM and the Activity (HOP-62 [9]) was 97%. For the same compound, the GI50 (NCI-H322M; read-out: GI50) was 9.5 µM, the CC50 (NCI-H322M; [21]) was 54.6 µM and the GI50 (NCI-H322M; [22]) was 9.55 µM. It also gave a CC50 (NCI-H322M; [23]) of 55 µM, a TGI (NCI-H322M; read-out: Log10TGI (converted)) of 23.4 µM and a TGI (NCI-H322M; read-out: TGI) of 23.2 µM. It also gave an Activity (SF-295) of 30%, an Activity (SR) of 81% and an Activity (IGROV-1 [10]) of 83%. It also gave an Activity (HOP-92 [11]) of 88%, an Activity (SF-268) of 91% and an Activity (HOP-92 [12]) of 69%. For the same compound, the Activity (K562 [13]) was 10%, the Activity [14] was 78% and the Activity (SNB-19) was 54%. For the same compound, the Activity (IGROV-1 [15]) was 56%, the GI50 (UO-31 [16]; read-out: GI50) was 6.32 µM and the CC50 (UO-31 [16]; [21]) was 49.2 µM. The GI50 (UO-31 [16]; [22]) was 6.31 µM, the CC50 (UO-31 [16]; [23]) was 49 µM and the TGI (UO-31 [16]; read-out: Log10TGI (converted)) was 20.9 µM. For the same compound, the TGI (UO-31 [16]; read-out: TGI) was 20.8 µM, the Activity (UO-31 [17]) was 81% and the GI50 (HL-60(TB) [18]; read-out: GI50) was 2.08 µM. The CC50 (HL-60(TB) [18]; [21]) was 35.5 µM, the GI50 (HL-60(TB) [18]; [22]) was 2.09 µM and the CC50 (HL-60(TB) [18]; [23]) was 35.5 µM. It also gave a TGI (HL-60(TB) [18]; read-out: Log10TGI (converted)) of 5.01 µM, a TGI (HL-60(TB) [18]; read-out: TGI) of 4.97 µM and an Activity (U-251) of 98%. The Activity (HCC 2998) was 115.46%, the Activity (K562 [19]) was 67.84% and the Activity (BT-549 [20]) was 84%. The Activity (ACHN) was 39%.

From ChEMBL document CHEMBL1153726, “Synthesis and anticancer activity of sclerophytin-inspired hydroisobenzofurans” (Bioorg Med Chem Lett, 2009)
